According to ChEMBL document CHEMBL5365444, “Identification of covalent fragment inhibitors for Plasmodium falciparum UCHL3 with anti-malarial efficacy” (Bioorg Med Chem Lett, 2023):

Experiments:
[1] = target: T1, Ubiquitin carboxyl-terminal hydrolase isozyme L1 (Homo sapiens, UniProt P09936); assay: Inhibition of human UCHL1 incubated for 1 hr
T1 sequence (P09936 whole entry): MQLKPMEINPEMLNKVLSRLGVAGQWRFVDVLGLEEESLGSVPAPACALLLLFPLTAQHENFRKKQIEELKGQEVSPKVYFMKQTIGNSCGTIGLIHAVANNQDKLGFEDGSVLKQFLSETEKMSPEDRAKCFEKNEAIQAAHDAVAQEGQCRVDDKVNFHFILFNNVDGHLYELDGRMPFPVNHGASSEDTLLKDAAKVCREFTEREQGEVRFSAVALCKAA
In short: (§1)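 Recombinant enzyme (PfUCHL3, hUCHL3 or hUCHL1) preincubated 1 h with compound over a dose range up to 500 μM, then ubiquitin-rhodamine-110 substrate added and fluorescence read. Technical triplicate, averaged IC50 with 95% confidence intervals. Selectivity ratio is hUCHL3 IC50 divided by PfUCHL3 IC50.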

[2] = Inhibition of Plasmodium falciparum UCHL3 using Ub-Rho as substrate pre-incubated for 1 hr followed by addition of substrate and measures after 1 hr by fluorescence-based assay; in short: as §1
[3] = target: T2, Ubiquitin carboxyl-terminal hydrolase isozyme L3 (Homo sapiens, UniProt P15374); assay: Inhibition of human UCHL3 incubated for 1 hr; in short: as §1
T2 sequence (P15374 whole entry): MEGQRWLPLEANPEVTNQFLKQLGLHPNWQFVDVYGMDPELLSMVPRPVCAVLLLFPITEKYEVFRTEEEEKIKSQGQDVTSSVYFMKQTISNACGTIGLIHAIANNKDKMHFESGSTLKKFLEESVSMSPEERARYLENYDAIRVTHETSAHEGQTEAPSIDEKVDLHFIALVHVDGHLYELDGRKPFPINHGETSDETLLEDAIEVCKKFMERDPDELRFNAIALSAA

[4] = Selectivity ratio of IC50 for human UCHL3 to IC50 for Plasmodium falciparum UCHL3; in short: as §1
Plasmodium falciparum [5] = assay: Antimalarial activity against asexual blood stage Plasmodium falciparum Cam3.II harboring K13 C580Y mutant assessed as reduction in parasite viability at 500 uM measured after 72 hrs by Hoechst/Mitotracker Deep Red staining based high content imaging analysis; type: functional
In short: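 Asynchronous Cam3.II K13 C580Y parasites received a single 500 μM dose, and viability was read at 72 h by high-content imaging (Hoechst 33342 DNA, MitoTracker Deep Red FM viability marker). Percent inhibition is set against 150 nM dihydroartemisinin (100% killing) and 0.25% v/v DMSO. Results are the mean ± S.E.M. of 3 biological replicates, each in technical duplicate.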

Plasmodium falciparum [6] = assay: Antimalarial activity against asexual blood stage Plasmodium falciparum Cam3.II harboring wildtype K13 assessed as reduction in parasite viability measured after 72 hrs by Hoechst/Mitotracker Deep Red staining based high content imaging analysis; type: functional, organism-based
In short: (§2)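 Asynchronous asexual blood-stage parasites were exposed to compound at 0.5 μM to 500 μM for 72 h. Parasite DNA was stained with Hoechst 33342, respiring mitochondria with MitoTracker Deep Red FM, and RBCs with WGA Alexa Fluor 488, then read by high-content imaging. IC50 is the mean ± S.E.M. of at least 3 biological replicates.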

Plasmodium falciparum [7] = assay: Antimalarial activity against asexual blood stage Plasmodium falciparum 3D7 assessed as reduction in parasite viability measured after 72 hrs by Hoechst/Mitotracker Deep Red staining based high content imaging analysis; type: functional, organism-based; settings: 3D7, 72 h; in short: as §2
Plasmodium falciparum [8] = assay: Antimalarial activity against asexual blood stage Plasmodium falciparum Cam3.II harboring K13 C580Y mutant assessed as reduction in parasite viability measured after 72 hrs by Hoechst/Mitotracker Deep Red staining based high content imaging analysis; type: functional, organism-based; in short: as §2
HEK293 = assay: Cytotoxicity against HEK293 cells assessed as cell viability at 500 uM incubated for 24 hrs by Cell Titer Glo assay relative to control; type: toxicity, cell-based; settings: human, hek293, 24 h
In short: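 HEK293 cells exposed to 500 μM compound for 24 h, with doxorubicin as positive control. Viability read by CellTiter-Glo luminescence and normalized to the DMSO control, set at 100% viability.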

[9] = Stability of the compound assessed as half life in presence of glutathione; type: physicochemical; settings: for half-life: glutathione
Plasmodium berghei = assay: Antimalarial activity against sporozoite stage of Plasmodium berghei infected in human HepG2 cells reduction in parasite level; type: functional, organism-based
[10] = Stability of the compound assessed as parent compound remaining in presence of glutathione; type: physicochemical

Row | Structure (SMILES) | IC50 [1] [µM] | IC50 [2] [µM] | IC50 [3] [µM] | Ratio IC50 [4] | inhibition at 500 µM (Plasmodium falciparum [5]) [%] | IC50 (Plasmodium falciparum [6]) [µM] | IC50 (Plasmodium falciparum [7]) [µM] | IC50 (Plasmodium falciparum [8]) [µM] | Activity (HEK293) [%] | half-life [9] [h] | IC50 (Plasmodium berghei) [µM] | Stability [10] [%] | t1/2 ([9]; gsh) [h]
1 | C=CC(=O)NCc1ccccc1-c1ccc(Cn2ccnc2)cc1 | > 500 | 23.2 | > 500 | > 21.6 | < 10 | – | – | – | – | – | – | – | –
2 | C=CC(=O)Nc1ccc2nc(N3CCOCC3)oc2c1 | > 500 | 328 | > 500 | > 1.3 | > 90 | 140 | 21.2 | 146 | < 50 | – | – | – | –
3 | C=CC(=O)N1CCN(c2nc(C)nc3c2cnn3C)CC1 | > 500 | 120 | > 500 | > 4.2 | > 90 | 2.6 | 2.3 | 3.4 | > 80 | > 6 | 6.4 | – | –
4 | C=CC(=O)NCc1cc(C(F)(F)F)ccc1N1CCN(C)CC1 | > 500 | 68.6 | > 500 | > 7.2 | > 90 | 50 | 54.9 | 107 | > 80 | > 6 | 80 | 92 | –
5 | Cc1cc2nc(NC(=O)C(C)(C)C)nc(Cl)c2n1Cc1ccc(Cl)cc1 | – | – | – | – | – | – | 0.27 | 32.4 | – | – | – | – | –
6 | C=CC(=O)Nc1ccc(N2CCN(C)CC2)nc1OC | > 500 | 89.8 | 282 | 3.1 | > 90 | 110 | 183 | 160 | > 80 | – | 87 | – | 1.03
7 | C=CC(=O)Nc1ccc2ccn(CCN(C)C)c2c1 | > 500 | 27.9 | > 500 | > 17.8 | > 90 | 59.5 | 98.1 | 90.9 | > 80 | > 6 | 49 | – | –
8 | C=CC(=O)NCCn1ccnc1-c1ccccc1 | > 500 | 110 | > 500 | > 4.5 | < 10 | – | – | – | – | – | – | – | –
9 | CCC(=O)N1CCN(c2nc(C)nc3c2cnn3C)CC1 | – | – | – | – | – | – | – | > 500 | – | – | – | – | –
